# Data reported in ChEMBL document CHEMBL1165982, “Induction of G(2)/M phase arrest and apoptosis by oridonin in human laryngeal carcinoma cells” (J Nat Prod, 2010).
# The source made the active and inactive calls. The rule behind the calls is not given here.
# Legend:
# HEp-2 [1] = experiment: Cytotoxicity against human Hep2 cells after 24 hrs by MTT assay; format: functional, cell-based; conditions: HEp-2, 24 h
# Outline: (§1)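 Cells seeded at 1.2 × 10^4 per well in 96-well plates, grown 24 h, then treated over 10.7–81 µM for 6, 12, 24, 36 or 48 h. Viability read by MTT. DMSO kept below 0.05%. IC50 taken at 24 h.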
# HEp-2 [2] = experiment: Cytotoxicity against human Hep2 cells at 36 uM after 24 hrs by MTT assay; format: functional; outline: as §1
# HEp-2 [3] = experiment: Induction of apoptosis in human Hep2 cells assessed as accumulation in subG1 phase using PI staining by flow cytometeric analysis; format: functional
# Outline: (§2)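 ATCC HEp-2 in RPMI-1640 with 10% FBS at 37 °C, 5% CO2, exposed to 36 µM for 0, 6, 12 or 24 h. 1 × 10^6 cells were fixed in 70% ethanol at 4 °C for at least 12 h, then stained on ice in the dark for 30 min with 50 µg/mL PI plus 1 mg/mL RNase A. Read by flow cytometry, ≥10 000 cells per sample. SubG1 counted as the apoptotic fraction. n = 3.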
# HEp-2 [4] = experiment: Induction of apoptosis in human Hep2 cells assessed as morphological changes at 36 uM after 24 hrs by microscopy; format: functional, cell-based
# HEp-2 [5] = experiment: Cell cycle arrest in human Hep2 cells assessed as accumulation at G2/M phase at 36 uM after 6 hrs using propidium iodide staining by flow cytometry; format: functional; outline: as §2
# HEp-2 [6] = experiment: Cell cycle arrest in human Hep2 cells assessed as accumulation at G2/M phase at 36 uM after 12 hrs using propidium iodide staining by flow cytometry; format: functional; outline: as §2
# HEp-2 [7] = experiment: Cell cycle arrest in human Hep2 cells assessed as accumulation at G2/M phase at 36 uM after 24 hrs using propidium iodide staining by flow cytometry; format: functional; outline: as §2
# HEp-2 [8] = experiment: Induction of ROS generation in human Hep2 cells at 36 uM after 3 hrs relative to control; format: functional, cell-based
# Outline: (§3)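 Cells exposed to 36 µM for 0, 3, 6, 12 or 24 h, then loaded with DCF-DA (10 mM as printed) for 15 min at 37 °C. Harvested, resuspended in PBS and read by flow cytometry (ex 480 nm, em 525 nm). Result given as % DCF-positive cells. n = 3.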
# HEp-2 [9] = experiment: Induction of ROS generation in human Hep2 cells assessed as ratio of DCF-positive cells at 36 uM after 3 hrs relative to control; format: functional; outline: as §3
# HEp-2 [10] = experiment: Induction of ROS generation in human Hep2 cells assessed as ratio of DCF-positive cells at 36 uM after 6 hrs relative to control; format: functional; outline: as §3
# HEp-2 [11] = experiment: Induction of ROS generation in human Hep2 cells assessed as ratio of DCF-positive cells at 36 uM after 12 hrs relative to control; format: functional; outline: as §3
# HEp-2 [12] = experiment: Induction of ROS generation in human Hep2 cells assessed as ratio of DCF-positive cells at 36 uM after 24 hrs relative to control; format: functional; outline: as §3
# HEp-2 [13] = experiment: Induction of ROS generation in human Hep2 cells assessed as ROS level at 36 uM after 24 hrs in presence of N-acetyl-cysteine ROS scavenger; format: functional
# Outline: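 ROS read as % DCF-positive cells after 24 h co-incubation of 36 µM with 2.5 mM N-acetylcysteine. DCF-DA loading 15 min at 37 °C; flow cytometry at ex 480 / em 525 nm. n = 3.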
# HEp-2 [14] = experiment: Induction of apoptosis in human Hep2 cells assessed as accumulation in subG1 phase using PI staining at 36 uM after 24 hrs by flow cytometeric analysis in presence of N-acetyl-cysteine ROS scavenger; format: functional
# Outline: (§4)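 HEp-2 cells were pretreated 1 h with 2.5 mM N-acetylcysteine, then co-incubated with 36 µM for 24 h. They were then fixed in 70% ethanol (≥12 h, 4 °C) and stained on ice in the dark for 30 min with 50 µg/mL PI and 1 mg/mL RNase A. G2/M and subG1 fractions were read by flow cytometry, ≥10 000 cells counted. n = 3.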
# HEp-2 [15] = experiment: Induction of apoptosis in human Hep2 cells assessed as accumulation in G2/M phase using PI staining at 36 uM after 24 hrs by flow cytometeric analysis in presence of N-acetyl-cysteine ROS scavenger; format: functional; outline: as §4
# HEp-2 [16] = experiment: Induction of apoptosis in human Hep2 cells assessed as apoptotic bodies using acridine orange staining at 36 uM after 24 hrs by microscopic analysis; format: functional, cell-based
# HEp-2 [17] = experiment: Induction of apoptosis in human Hep2 cells assessed as fragmented DNA using acridine orange staining at 36 uM after 24 hrs by microscopic analysis; format: functional, cell-based
# HEp-2 [18] = experiment: Induction of apoptosis in human Hep2 cells assessed as apoptotic bodies using acridine orange staining at 36 uM after 24 hrs by microscopic analysis in presence of N-acetyl-cysteine ROS scavenger; format: functional, cell-based
# HEp-2 [19] = experiment: Induction of apoptosis in human Hep2 cells assessed as fragmented DNA using acridine orange staining at 36 uM after 24 hrs by microscopic analysis in presence of N-acetyl-cysteine ROS scavenger; format: functional, cell-based
# HEp-2 [20] = experiment: Induction of apoptosis in human Hep2 cells assessed as decrease in mitochondrial membrane potential using rhodamine 123 staining at 36 uM after 24 hrs by FACScan flow cytometry; format: functional; design: scale not given: the % may be the effect or the level left
# Outline: (§5)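 Membrane potential: HEp-2 exposed to 36 µM for 0–24 h, alone or with 2.5 mM N-acetylcysteine for 24 h. Cells collected into PBS with 1 µg/mL rhodamine-123, held 15 min at 37 °C, then read by flow cytometry for % rhodamine-123-bright cells. n = 3.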
# HEp-2 [21] = experiment: Induction of apoptosis in human Hep2 cells assessed as decrease in mitochondrial membrane potential using rhodamine 123 staining at 36 uM after 24 hrs by FACScan flow cytometry in presence of N-acetyl-cysteine ROS scavenger; format: functional; design: scale not given: the % may be the effect or the level left; outline: as §5
# HEp-2 [22] = experiment: Induction of apoptosis in human Hep2 cells assessed as increase in pro-apoptotic Bax protein at 36 uM after 6 hrs by Western blot analysis; format: functional, cell-based
# Outline: (§6)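 Treatment: 36 µM for 0, 6, 12 or 24 h, alone or with 2.5 mM N-acetylcysteine or 500 U/mL catalase. Lysis 60 min at 4 °C in Hepes pH 7.4/1% Triton X-100 with phosphatase and protease inhibitors, spin 13000g. Lysates run on 12% SDS-PAGE, blotted to nitrocellulose, probed with polyclonal antibodies, HRP/DAB detection. Representative of ≥3 experiments.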
# HEp-2 [23] = experiment: Induction of apoptosis in human Hep2 cells assessed as increase in cytochrome c at 36 uM after 12 hrs by Western blot analysis; format: functional, cell-based; outline: as §6
# HEp-2 [24] = experiment: Induction of apoptosis in human Hep2 cells assessed as decrease in Bcl-2 at 36 uM after 12 hrs by Western blot analysis; format: functional, cell-based; conditions: in the assay text read “after 24 hrs” for “after 12 hrs”; outline: as §6
# HEp-2 [25] = experiment: Induction of apoptosis in human Hep2 cells assessed as increase in AIF level at 36 uM after 6 hrs by Western blot analysis; format: functional, cell-based; outline: as §6
smiles,measurement,setting,value
C=C1C(=O)[C@]23[C@H](O)[C@H]1CC[C@H]2[C@@]12CO[C@]3(O)[C@@H](O)[C@@H]1C(C)(C)CC[C@@H]2O [ORIDONIN],IC50,HEp-2 [1],37.1 µM
same,Activity,HEp-2 [2],50%
same,Activity,HEp-2 [3],26.57%
same,Activity,HEp-2 [4],Active
same,Activity,HEp-2 [5],32.84%
same,Activity,HEp-2 [6],40.57%
same,Activity,HEp-2 [7],25.84%
same,Activity,HEp-2 [8],Active
same,Activity,HEp-2 [9],16.65%
same,Activity,HEp-2 [10],17.25%
same,Activity,HEp-2 [11],24.21%
same,Activity,HEp-2 [12],24.86%
same,Activity,HEp-2 [13],4.41%
same,Activity,HEp-2 [14],3.39%
same,Activity,HEp-2 [15],14%
same,Activity,HEp-2 [16],Active
same,Activity,HEp-2 [17],Active
same,Activity,HEp-2 [18],inactive
same,Activity,HEp-2 [19],inactive
same,Activity,HEp-2 [20],58.6%
same,Activity,HEp-2 [21],89.31%
same,Activity,HEp-2 [22],Active
same,Activity,HEp-2 [23],Active
same,Activity,HEp-2 [24],Active
same,Activity,HEp-2 [25],Active
